A word on the solubility: it is the concentration that dissolves in the medium under given conditions. Read a low solubility as a poorly soluble substance. As usually defined, the CLint scaled is the capacity of the preparation to metabolise the compound, expressed as a volume cleared per time. Read a low CLint scaled as slow turnover. Usually fraction unbound stands for free concentration divided by total concentration. The low end stands for little free substance, the high end for much free substance. As a reminder, the IC50 is the concentration at which inhibition is half-maximal.

Here are results for twelve molecules from ChEMBL document CHEMBL4673243, “Discovery of 9-Cyclopropylethynyl-2-((S)-1-[1,4]dioxan-2-ylmethoxy)-6,7-dihydropyrimido[6,1-a]isoquinolin-4-one (GLPG1205), a Unique GPR84 Negative Allosteric Modulator Undergoing Evaluation in a Phase II Clinical Trial” (J Med Chem, 2020).

≈ marks a conversion by molar mass, not a printed value.

Data set [1] is described as follows: physchem. The following applies: aqueous solution with 2% DMSO, pH 7.4.
Data set [2] can be described thus: in vitro. The note with it: mouse, cryopreserved hepatocytes.
Data set [3] is described as follows: Plasma protein binding in human at 5 uM measured after 4 hrs by LC-MS/MS analysis.
Data set [4] is described as follows: Plasma protein binding in mouse at 5 uM measured after 4 hrs by LC-MS/MS analysis.
Data set [5] in a line: in vitro. The following applies: human, cryopreserved hepatocytes.
A short description of data set [6]: Plasma protein binding in rat at 5 uM measured after 4 hrs by LC-MS/MS analysis.
A short description of data set [7]: in vitro. The note with it: mouse, liver microsomes.
The nature of data set [8]: in vitro. The note with it: human, liver microsomes. For orientation: Liver microsomes are vesicles of endoplasmic reticulum, rich in cytochrome P450 enzymes.
Data set [9] in a line: in vitro. The following applies: rat, liver microsomes.
Data set [10] deals with 3',5'-cyclic-AMP phosphodiesterase 4A (Homo sapiens, UniProt P27815). Briefly: Inhibition of recombinant human PDE4A overexpressed in HEK293 cells assessed as reduction in cAMP hydrolysis by HTRF based immunoassay. Type of data set: cell-based. The following applies: read-out: IC50. A digest of the protocol:
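Human PDE4A from lysate of HEK293 cells overexpressing the enzyme hydrolyses cAMP; remaining cAMP measured by HTRF competitive immunoassay (d2-labelled cAMP vs cryptate anti-cAMP antibody), signal inversely proportional to cAMP; IC50 determined.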
(In general: In TR-FRET formats the signal depends on donor and acceptor labels being close together.)

A short description of data set [11]: Inhibition of embelin-induced migration of human neutrophils preincubated for 30 mins followed by embelin addition and measured after 1 hr by ATPlite luminescence assay. The following applies: Neutrophil. (Cellular ATP, detected with luciferase, serves as a proxy for viable cell number.)

3',5'-cyclic-AMP phosphodiesterase 4A, sequence (P27815 whole entry): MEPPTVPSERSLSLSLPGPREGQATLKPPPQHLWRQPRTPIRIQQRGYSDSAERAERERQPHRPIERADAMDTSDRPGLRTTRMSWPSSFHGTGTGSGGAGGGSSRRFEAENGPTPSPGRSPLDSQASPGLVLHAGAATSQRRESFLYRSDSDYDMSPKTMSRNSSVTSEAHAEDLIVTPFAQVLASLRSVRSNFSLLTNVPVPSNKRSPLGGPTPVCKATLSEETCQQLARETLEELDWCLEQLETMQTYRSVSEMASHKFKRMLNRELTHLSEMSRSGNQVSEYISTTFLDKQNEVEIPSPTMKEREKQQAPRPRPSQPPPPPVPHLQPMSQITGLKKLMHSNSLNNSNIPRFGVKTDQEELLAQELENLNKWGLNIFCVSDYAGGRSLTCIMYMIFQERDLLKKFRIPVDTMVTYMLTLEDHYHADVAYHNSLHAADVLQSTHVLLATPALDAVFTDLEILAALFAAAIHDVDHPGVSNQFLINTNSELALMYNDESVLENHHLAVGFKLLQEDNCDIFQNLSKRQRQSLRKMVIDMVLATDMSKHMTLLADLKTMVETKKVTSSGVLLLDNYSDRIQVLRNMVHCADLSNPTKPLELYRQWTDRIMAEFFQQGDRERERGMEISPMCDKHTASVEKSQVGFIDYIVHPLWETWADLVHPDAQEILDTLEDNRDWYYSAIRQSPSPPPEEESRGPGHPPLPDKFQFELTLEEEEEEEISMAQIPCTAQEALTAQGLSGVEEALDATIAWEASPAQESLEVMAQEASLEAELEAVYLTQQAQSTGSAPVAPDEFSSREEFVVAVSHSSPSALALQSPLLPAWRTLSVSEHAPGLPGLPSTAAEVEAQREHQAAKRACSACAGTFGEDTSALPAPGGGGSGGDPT

In the case of `CCCCCCOc1cc2n(c(=O)n1)CCc1cc(OC)c(OC)cc1-2`, the solubility in [1] turned out to be 3 µg/mL (≈ 8.37 µM).

For `COc1ccc2c(c1)CCn1c-2cc(OC[C@H]2COc3ncccc3O2)nc1=O`, the CLint scaled at 1 µM is 182 mL/min/kg in data set [2] and 13.3 mL/min/kg in data set [5]. Moreover, the fraction unbound at 4 h, 5 µM in data set [3] is 0.027; in [4], 0.087; in [6], 0.021. Also, the intrinsic metabolic clearance (CLint scaled) at 0.5 h, 1 µM in data set [7] was 360 mL/min/kg; in [8], 35 mL/min/kg; in data set [9], 152 mL/min/kg.

For `COc1cc2c(cc1OC)-c1cc(OCCOc3ccccc3)nc(=O)n1CC2`, the results for the IC50 in data set [10] and in data set [11] were 2110 nM and 128 nM, respectively. In data set [1], this molecule had a solubility of 26 µg/mL (≈ 65.9 µM).

With `COc1ccc2c(c1)CCn1c-2cc(OCc2ncccc2F)nc1=O`, the 50% inhibitory concentration (IC50) in data set [10] is > 10000 nM. The molecule further gave a CLint scaled at 0.5 h, 1 µM in data set [7] of 487 mL/min/kg.

In the case of `COc1ccc2c(c1)CCn1c-2cc(OCCOc2ccccc2)nc1=O`, the 50% inhibitory concentration (IC50) in data set [10] was > 10000 nM.

As to `COc1cc2c(cc1OC)-c1cc(OCC3CCCO3)nc(=O)n1CC2` (centres undefined), the concentration for half-maximal inhibition (IC50) in data set [10] amounted to 2170 nM. Also, the concentration in solution in data set [1] (solubility) was 72 µg/mL (≈ 201 µM). The intrinsic metabolic clearance (CLint scaled) at 0.5 h, 1 µM in [7] was 175 mL/min/kg.

Turning to `COc1cc2c(cc1OC)-c1cc(OCc3ncccc3F)nc(=O)n1CC2`, the IC50 in [10] was found to be 1090 nM.

Take `COc1cc2c(cc1OC)-c1cc(OCCOc3ccccn3)nc(=O)n1CC2`: the IC50 in data set [10] amounted to 586 nM. In addition, the concentration in solution in [1] (solubility) came to 18 µg/mL (≈ 45.5 µM).

In the case of `COc1ccc2c(c1)-c1cc(OCc3ccccc3F)nc(=O)n1CC2`, the IC50 in data set [10] was > 10000 nM. Further, the CLint scaled at 0.5 h, 1 µM in data set [7] was 1970 mL/min/kg.

Regarding `COc1ccc2c(c1)CCn1c-2cc(OCc2ccccc2F)nc1=O`, in data set [10], the IC50 is > 10000 nM. The intrinsic clearance (CLint scaled) at 0.5 h, 1 µM in [7] was 1490 mL/min/kg.

Consider `O=c1nc(OCc2ccccc2F)cc2n1CCc1ccccc1-2`, for which the IC50 in [10] was > 10000 nM.

In the case of `COc1cc2c(cc1OC)-c1cc(OCc3ccccc3F)nc(=O)n1CC2`, the IC50 in data set [10] stood at 372 nM. The molecule further gave a solubility in [1] of 26 µg/mL (≈ 68 µM). The molecule also gave a CLint scaled at 0.5 h, 1 µM in [7] of 670 mL/min/kg.
